Screening data from PubChem.
Hep lipid drop = modulators of hepatic lipid droplet formation | AML12 mouse hepatocytes, oleate lipid droplets, BODIPY imaging | inhibition, % at 6.5 µM | actives 0.4% (n = 240,000);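 active means lipid droplet intensity inhibited by at least 50%, with more than 500 cells counted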
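Material – AML12 mouse liver cells · Also added – oleate loading, 100 µM · Compound dosing – 6.5 µM single-point dosing · Times – overnight treatment with compound plus oleate · Measured by – fluorescence imaging, 20x objective, two fields per well · Read-out – percent inhibition of filter-corrected integrated lipid droplet intensity per well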
Fh CTSL1 inh = counter-screen for PFM18AAP inhibitors: inhibitors of F. hepatica cathepsin L1 | actives 0.49% (n = 300,000) | recombinant F. hepatica cathepsin L1, Z-Leu-Arg-MCA fluorescence | inhibition, % at 5.96 µM | AID 1906;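 active means inhibition above the mean of all tested compounds plus 3 SD, set per screening campaign, cut at about 17% in these data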
Arrestin-AP2 inh = inhibitors of human beta-arrestin and AP2 interaction | FITC-arrestin peptide / GST-AP2 beads, flow cytometry; AP2 beta2 appendage carries R879A mutation | inhibition, % at 10 µM | actives 0.31% (n = 340,000);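 active means inhibition above a set limit, near 3 SD of compounds lacking own fluorescence, cut at about 54% in these data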
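system = GST-tagged AP2 beta2-adaptin appendage (R879A) on 4 µm glutathione beads | reagent = FITC-labelled arrestin peptide probe, 50 nM final | schedule = compound with beads 12 min RT, then probe 1 h RT | signal = HyperCyt-sampled flow cytometry, FL1 channel, ex 488/em 535 nm | read-out = percent response from loss of bead-bound FITC fluorescence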
pCIP destab = p/CIP protein destabilization; Q05BA5; F442A p/CIP-EGFP cells, EGFP fluorescence, 16 h; decrease of EGFP signal, % at 10 µM; actives 0.01% (n = 290,000);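 active means EGFP signal decrease of at least 30% at 10 µM or well 3 SD below plate mean, unless failing retest; inactive means the rest, including hits failing retest or dose response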
Lipid drop inh = hepatic lipid droplet formation inhibition, confirmed; shares compounds with Hep lipid drop; actives 65% (n = 870); inhibition, % at 5.2 µM; AML12 mouse hepatocytes, BODIPY lipid droplet imaging; droplets induced with 100 µM oleic acid;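 active means inhibition of lipid droplet metric at least 50%, with more than 300 cells in each of four replicates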
AML12 cytotox = toxic to AML12 mouse hepatocytes in counter-screen; shares compounds with Hep lipid drop; AID 463200; z-score at 5 µM; DAPI nuclear morphology cytotoxicity imaging; stronger effect = higher value; cells fed 100 µM oleate overnight; actives 3% (n = 870); in the data active means z-score above about 6.3;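 further: compound exposure lasted overnight at 37 °C before fixation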
Arr AP2 CP1 = blocks beta-arrestin peptide binding to human AP2 | shares compounds with Arrestin-AP2 inh | GST-AP2 beads, FITC arrestin peptide binding, flow cytometry; GST-fused beta2-adaptin appendage, R879A mutant | inhibition, % at 10 µM | actives 2% (n = 1,300) | AID 504908;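 active means inhibition above a set limit, roughly 3 SD of non-fluorescent compound noise, cut at about 38% in these data; inactive means inhibition at or below that limit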;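 further: loss of bead fluorescence from 50 nM FITC arrestin peptide bound to appendage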
Target sequence (P63010 whole entry, looked up, the tested form may be a part, one chain of several): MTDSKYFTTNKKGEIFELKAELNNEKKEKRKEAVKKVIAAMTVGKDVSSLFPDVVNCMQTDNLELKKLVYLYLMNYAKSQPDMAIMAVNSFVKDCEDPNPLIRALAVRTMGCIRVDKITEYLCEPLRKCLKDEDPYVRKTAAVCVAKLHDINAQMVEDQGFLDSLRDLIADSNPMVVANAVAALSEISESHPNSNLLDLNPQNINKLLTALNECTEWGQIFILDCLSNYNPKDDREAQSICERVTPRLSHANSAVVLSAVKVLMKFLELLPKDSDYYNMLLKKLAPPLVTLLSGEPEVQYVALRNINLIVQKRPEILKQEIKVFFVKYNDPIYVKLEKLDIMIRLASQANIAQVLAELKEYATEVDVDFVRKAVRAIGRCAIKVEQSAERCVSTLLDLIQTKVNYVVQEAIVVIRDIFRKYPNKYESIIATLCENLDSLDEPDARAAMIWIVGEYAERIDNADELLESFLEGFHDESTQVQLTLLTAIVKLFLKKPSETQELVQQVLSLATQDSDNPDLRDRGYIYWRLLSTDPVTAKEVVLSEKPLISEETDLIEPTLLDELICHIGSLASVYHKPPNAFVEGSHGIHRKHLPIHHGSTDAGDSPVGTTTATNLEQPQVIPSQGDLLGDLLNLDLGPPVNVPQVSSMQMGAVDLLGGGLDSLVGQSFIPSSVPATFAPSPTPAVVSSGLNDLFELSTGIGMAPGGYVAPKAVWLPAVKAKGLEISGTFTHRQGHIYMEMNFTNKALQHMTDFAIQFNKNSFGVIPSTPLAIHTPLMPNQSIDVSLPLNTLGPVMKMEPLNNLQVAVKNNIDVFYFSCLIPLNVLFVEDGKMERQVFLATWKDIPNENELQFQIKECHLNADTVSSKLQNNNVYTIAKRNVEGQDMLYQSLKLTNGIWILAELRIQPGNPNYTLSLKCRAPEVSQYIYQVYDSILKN
GST GSH counter = disrupts GST binding to glutathione beads, arrestin-AP2 artifact; shares compounds with Arrestin-AP2 inh; GST-fluorescein binding to GSH beads, fluorescence, counter-screen; inhibition, % at 10 µM; actives 2% (n = 1,300);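 active means inhibition above 50%, about 3 SD of the inhibition seen with non-fluorescent compounds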;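 further: fluorescein maleimide labelled GST captured on 4 micron glutathione beads; higher means more loss of bead fluorescence from quenching or blocked binding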
A number is an active result; ! = not active in a repeat. An excerpt weighted towards active compounds, which were near 1% of everything screened.

`CN(C)c1ccc(C=C2C(=O)NC(=S)NC2=O)cc1[N+](=O)[O-]` gave Hep lipid drop inactive, Fh CTSL1 inh inactive, Arrestin-AP2 inh 64, pCIP destab inactive, Arr AP2 CP1 inactive and GST GSH counter inactive.
OC12CCCCC1C(c1ccccc1)NCC2 (configuration not stated) was read as Fh CTSL1 inh inactive, Arrestin-AP2 inh inactive and pCIP destab inactive.
C[C@]12CC[C@H](O)CC1=CCC1C2CC[C@@]2(C)C1CC[C@@H]2OCc1ccccc1 (some centres not stated) was read as Arrestin-AP2 inh inactive.
Screening Cn1ncnc2c(=O)n(C)c(=O)nc1-2 returned Fh CTSL1 inh 111, Arrestin-AP2 inh inactive and pCIP destab inactive.
CCCN1C2CCCC1CC(NC(C)=O)C2 (configuration not stated) was read as Hep lipid drop inactive, Fh CTSL1 inh inactive, Arrestin-AP2 inh inactive and pCIP destab inactive.
Screening CC(=O)OC1(c2ccccc2)CC(C(C)(C)C)CN(C(C)(C)C)C1 (configuration not stated) returned Hep lipid drop inactive, Fh CTSL1 inh 35, Arrestin-AP2 inh inactive and pCIP destab inactive.
`COc1cc(OC)c(C=O)c(OC(=O)N(C)C)c1` gave Hep lipid drop inactive, Fh CTSL1 inh 28, Arrestin-AP2 inh inactive and pCIP destab inactive.
`CN(C)c1ccc(C=C2C(=O)NC(=O)NC2=O)cc1[N+](=O)[O-]` gave Hep lipid drop inactive, Fh CTSL1 inh inactive, Arrestin-AP2 inh inactive and pCIP destab inactive.
For CNC(=O)Oc1cccc(-c2cn3cc(OC(=O)NC)ccc3n2)c1 the results were Hep lipid drop inactive, Fh CTSL1 inh inactive, Arrestin-AP2 inh inactive and pCIP destab inactive.
For COc1cc2c(cc1O)[C@@H]1Cc3ccc(OC)c(O)c3CN1CC2 the results were Fh CTSL1 inh 65 and Arrestin-AP2 inh inactive.
For CC1(C)C2([N+](=O)[O-])CN3CC1([N+](=O)[O-])CN(C2)C3c1cccnc1 (configuration not stated) the results were Hep lipid drop inactive, Fh CTSL1 inh inactive, Arrestin-AP2 inh inactive and pCIP destab inactive.
For CCOC(=O)C1=C(C)c2ccccc2OC1(C(=O)OCC)c1ccccc1 (configuration not stated) the results were Arrestin-AP2 inh inactive.
Cn1c(O)c(C(c2ccccn2)c2c(O)n(C)c(=S)[nH]c2=O)c(=O)[nH]c1=S was read as Fh CTSL1 inh inactive, Arrestin-AP2 inh inactive and pCIP destab inactive.
For O=C1NC(=O)N(c2ccc(F)cc2)C(=O)/C1=C/c1ccsc1 the results were Hep lipid drop inactive, Fh CTSL1 inh 35, Arrestin-AP2 inh inactive and pCIP destab inactive.
Screening CNS(=O)(=O)c1ccc(N=Cc2c(O)n(-c3ccccc3)c(=O)[nH]c2=O)cc1 returned Hep lipid drop inactive, Fh CTSL1 inh inactive, Arrestin-AP2 inh inactive and pCIP destab inactive.
For CC1(C)CN=C(Nc2ccc(F)c(F)c2)S1 the results were Fh CTSL1 inh inactive, Arrestin-AP2 inh inactive and pCIP destab inactive.
`CCOC(=O)C1(CCc2ccccc2)CCN(Cc2ccc3c(c2)OCCO3)CC1` gave Hep lipid drop inactive, Fh CTSL1 inh inactive, Arrestin-AP2 inh inactive and pCIP destab inactive.
`C[n+]1c(-c2ccccc2)c2cc(N)ccc2c2ccc(N)cc21` gave Hep lipid drop inactive, Fh CTSL1 inh 31, Arrestin-AP2 inh inactive and pCIP destab inactive.
For Cc1ccccc1-n1c(O)c(/C=N/c2nccs2)c(=O)[nH]c1=O the results were Hep lipid drop inactive, Fh CTSL1 inh 17!, Arrestin-AP2 inh inactive and pCIP destab inactive.
Screening COc1ccccc1-n1c(CNCC2CCCO2)nc2ccccc2c1=O (configuration not stated) returned Hep lipid drop inactive, Fh CTSL1 inh inactive, Arrestin-AP2 inh 60, pCIP destab inactive, Arr AP2 CP1 inactive and GST GSH counter inactive.
CC1(C)CN=C(Nc2ccc(F)c(Cl)c2)S1 was read as Hep lipid drop 116, Fh CTSL1 inh inactive, Arrestin-AP2 inh inactive, pCIP destab inactive, Lipid drop inh inactive and AML12 cytotox inactive.
Screening COc1ccc(OCC(=O)N2CCN(C/C=C/c3ccccc3)CC2)cc1 returned Hep lipid drop inactive, Fh CTSL1 inh 17 and pCIP destab inactive.
Screening CN(C)C(=O)Oc1cccc(OCc2n(C)c3ccccc3[n+]2C)c1 returned Hep lipid drop inactive, Fh CTSL1 inh inactive, Arrestin-AP2 inh inactive and pCIP destab inactive.
`Nc1ccc2ccc3cccc[n+]3c2c1` gave Hep lipid drop inactive, Fh CTSL1 inh inactive, Arrestin-AP2 inh inactive and pCIP destab inactive.
CCC(C)NC(=O)c1c(N)n(CCCOC)c2nc3ccccc3nc12 (configuration not stated) was read as Fh CTSL1 inh inactive, Arrestin-AP2 inh inactive and pCIP destab inactive.
`C=C(C)CSc1nnc([C@@H](N)Cc2ccccc2)o1` gave Hep lipid drop inactive, Fh CTSL1 inh inactive, Arrestin-AP2 inh inactive and pCIP destab inactive.
Screening CCOC(=O)C1(CCOc2ccccc2)CCN(Cc2ccc(C)s2)CC1 returned Hep lipid drop inactive, Fh CTSL1 inh inactive, Arrestin-AP2 inh 57, pCIP destab inactive, Arr AP2 CP1 inactive and GST GSH counter inactive.
Screening Cc1cccc(N=Cc2c(O)n(-c3ccccc3C)c(=O)[nH]c2=O)c1 returned Fh CTSL1 inh inactive, Arrestin-AP2 inh inactive and pCIP destab inactive.
For c1ccc2c(c1)cc1ccc3cccc4ccc2c1c34 the results were Arrestin-AP2 inh 57, Arr AP2 CP1 inactive and GST GSH counter inactive.
For CCc1ccc(-n2c(O)c(C(C)=O)c(=O)[nH]c2=O)cc1 (tested in a mixture with another compound) the results were Hep lipid drop 70, Fh CTSL1 inh inactive, Arrestin-AP2 inh inactive, pCIP destab inactive, Lipid drop inh inactive and AML12 cytotox inactive.
For O=C1NC(=O)N(c2ccc(Br)cc2)C(=O)/C1=C/c1ccsc1 the results were Hep lipid drop inactive, Fh CTSL1 inh inactive, Arrestin-AP2 inh inactive and pCIP destab inactive.
For CN(C)C(=O)CSc1nnc([C@@H](N)Cc2ccccc2)o1 the results were Fh CTSL1 inh 33, Arrestin-AP2 inh inactive and pCIP destab inactive.
`O=c1c2ccccc2nc(CSc2ncnc3nc[nH]c23)n1-c1ccccc1Cl` gave Hep lipid drop inactive, Fh CTSL1 inh 21, Arrestin-AP2 inh inactive and pCIP destab inactive.
For CNC(=O)Oc1ccc2c(c1)C(=O)c1ccccc1CO2 the results were Hep lipid drop inactive, Fh CTSL1 inh 21, Arrestin-AP2 inh inactive and pCIP destab inactive.
